Laboratory results from ChEMBL document CHEMBL2093137, “WHO-TDR NTD Screening”.
In brackets after ≈: the same amount, converted by molar mass.

What was measured:
[1] = WHO-TDR: Cytotoxicity; format: toxicity, cell-based; conditions: human, MRC5 cells
Plasmodium falciparum K1 = experiment: WHO-TDR: Malaria; format: functional, organism-based, Homo sapiens; conditions: Erythrocyte
In short: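 A diverse library of 10,000 compounds from Life Chemicals, filtered for drug-likeness and reactive groups, was screened against the intra-erythrocytic Plasmodium falciparum K1 strain in human red blood cells. Previously published standard procedures were followed, with a reference drug as positive control. Antiplasmodial potency is given as IC50.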

Trypanosoma cruzi = experiment: WHO-TDR: Chagas disease; format: functional, organism-based, Homo sapiens; conditions: MRC5
In short: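 A diverse library of 10,000 compounds from Life Chemicals, filtered for drug-likeness and reactive groups, was screened against intracellular amastigotes of Trypanosoma cruzi Tulahuen CL2 beta-galactosidase strain. The parasites were grown in MRC-5SV2 human lung fibroblast host cells, and a reference drug served as positive control under previously published standard procedures. Antiparasitic potency is given as IC50.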

[2] = system: Trypanosoma brucei brucei; experiment: WHO-TDR: Human African Trypanosomiasis (HAT); format: functional, organism-based; conditions: Squib-427
In short: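 A diverse library of 10,000 compounds from Life Chemicals, filtered for drug-likeness and reactive groups, was screened against bloodstream forms of Trypanosoma brucei Squib 427 strain in a whole-organism assay. Previously published standard procedures were followed, with reference drugs serving as positive controls. Antiparasitic potency is given as IC50.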

Leishmania infantum = experiment: WHO-TDR: Leishmaniasis; format: functional, organism-based, Mus musculus; conditions: Macrophage
In short: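 A diverse library of 10,000 compounds from Life Chemicals, filtered for drug-likeness and reactive groups, was screened against whole organisms. The targets were intracellular amastigotes of Leishmania infantum MHOM/MA(BE)/67 growing in murine peritoneal macrophages. Previously published standard procedures were followed, with a reference drug as positive control. Antiparasitic potency is given as IC50.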

Schistosoma mansoni [3] = experiment: (§1) WHO-TDR: Schistosomiasis; format: functional; set-up: concentration or dose not given beside the values
In short: (§2)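 Activity appears as percent inhibition and as IC50. The underlying screen tested a diverse library of 10,000 compounds, supplied by Life Chemicals, on whole larval and/or adult worms of the Puerto Rican strain of Schistosoma mansoni.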

Onchocerca lienalis [4] = experiment: (§3) WHO-TDR: Onchocerciasis; format: functional; set-up: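 at 12.5 µM on microfilariae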
In short: (§4)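 Following previously published standard procedures, with reference drugs as positive controls, a diverse Life Chemicals library was tested on whole Onchocerca ochengi or Onchocerca lienalis microfilariae. The library held 10,000 compounds filtered for drug-likeness and reactive groups. Activity is recorded both as percent inhibition and as IC50.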

Onchocerca lienalis [5] = experiment: as §3; format: functional, organism-based; in short: as §4
Brugia malayi [6] = experiment: (§5) WHO-TDR: Lymphatic Filariasis; format: functional; set-up: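 tested at 10 µM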
In short: (§6)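 Following previously published standard procedures, compounds were tested on whole Brugia malayi microfilariae, with reference drugs as positive controls. They came from a diverse Life Chemicals collection of 10,000 compounds filtered for drug-likeness and reactive groups. Results appear as percent inhibition and as IC50.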

Brugia malayi [7] = experiment: as §5; format: functional, organism-based; in short: as §6
Brugia malayi [8] = experiment: as §5; format: functional; set-up: concentration or dose not given beside the values; in short: as §6; remark: listed apart in the source
Brugia malayi [9] = experiment: as §5; format: functional, organism-based; in short: as §6; remark: listed apart in the source
Schistosoma mansoni [10] = experiment: as §1; format: functional, organism-based; in short: as §2

Row | IC50 (Plasmodium falciparum K1) | IC50 [2] | IC50 (Leishmania infantum) | IC50 (Onchocerca lienalis [5]) | IC50 (Brugia malayi [7]) | IC50 (Brugia malayi [9]) | IC50 (Schistosoma mansoni [10]) | SMILES | IC50 [1] | IC50 (Trypanosoma cruzi) | % Inhibition (Schistosoma mansoni [3]) | % Inhibition (Onchocerca lienalis [4]) | % Inhibition (Brugia malayi [6]) | % Inhibition (Brugia malayi [8])
1 | > 11.5 µg/mL | > 11.5 µg/mL | 3.74 µg/mL (≈ 9.71 µM) | – | 1.77 µM | 0.26 µM | – | Cc1cccc(-n2nc3c(c2NC(=O)Nc2cccc(Cl)c2)CSC3)c1 | > 11.5 µg/mL | 9.48 µg/mL (≈ 24.6 µM) | 25% | 33.34% | 100% | 100%
2 | > 15.1 µg/mL | > 15.1 µg/mL | > 15.1 µg/mL | – | – | – | 5.1 µM | COc1cc(C)c(Cl)cc1S(=O)(=O)Nc1ccc(Nc2nc(C)cc(N3CCOCC3)n2)cc1 | > 15.1 µg/mL | > 15.1 µg/mL | 100% | 46.7% | – | –
3 | > 8.86 µg/mL | 4.38 µg/mL (≈ 8.92 µM) | 4.66 µg/mL (≈ 9.49 µM) | – | – | – | 7.4 µM | CN(CC1CCCO1)S(=O)(=O)c1ccc(C(=O)Nc2cccc(-c3nc4ccccc4o3)c2)cc1 (configuration not stated) | > 8.86 µg/mL | > 8.86 µg/mL | 100% | 13.3% | – | –
4 | > 13.8 µg/mL | 3.6 µg/mL (≈ 7.79 µM) | 4.48 µg/mL (≈ 9.71 µM) | – | – | 1.18 µM | – | Cc1ccc(S(=O)(=O)Nc2ccccc2C(=O)Nc2nc3c(s2)Cc2ccccc2-3)cc1 | 2.51 µg/mL (≈ 5.44 µM) | 4.98 µg/mL (≈ 10.8 µM) | 0% | 0% | 25% | 100%
5 | > 12.5 µg/mL | > 12.5 µg/mL | > 12.5 µg/mL | – | – | – | 6.6 µM | O=C(NCc1nnnn1-c1ccc(Cl)cc1)C1c2ccccc2Oc2ccccc21 | > 12.5 µg/mL | > 12.5 µg/mL | 100% | 0% | – | –
6 | 0.564 µg/mL (≈ 1.75 µM) | 0.309 µg/mL (≈ 0.96 µM) | 1.9 µg/mL (≈ 5.9 µM) | 0.344 µg/mL (≈ 1.07 µM) | – | – | – | O=C(Nc1nc(-c2ccccn2)cs1)c1ccc(Cl)s1 | 4.39 µg/mL (≈ 13.6 µM) | < 0.0965 µg/mL | – | 100% | – | –

Continued, compound first:

Row | SMILES | IC50 (Plasmodium falciparum K1) | IC50 [2] | IC50 (Leishmania infantum) | IC50 (Onchocerca lienalis [5]) | IC50 (Brugia malayi [7]) | IC50 (Brugia malayi [9]) | IC50 (Schistosoma mansoni [10]) | IC50 [1] | IC50 (Trypanosoma cruzi) | % Inhibition (Schistosoma mansoni [3]) | % Inhibition (Onchocerca lienalis [4]) | % Inhibition (Brugia malayi [6]) | % Inhibition (Brugia malayi [8])
7 | CCn1nnc2c(N3CCN(C(c4ccccc4)c4ccccc4)CC3)ncnc21 | > 12 µg/mL | 3.83 µg/mL (≈ 9.6 µM) | > 12 µg/mL | 1.48 µg/mL (≈ 3.7 µM) | – | – | – | > 12 µg/mL | 3.62 µg/mL (≈ 9.06 µM) | 0% | 100% | 0% | –
8 | COC(=O)c1sc(-c2ccccc2)cc1NC(=O)CCS(=O)(=O)c1ccccc1 | > 9.7 µg/mL | > 9.7 µg/mL | > 9.7 µg/mL | – | – | – | 8.2 µM | > 9.7 µg/mL | > 9.7 µg/mL | 100% | 13.3% | – | –
9 | CCOC(=O)N1CCc2c(sc(NC(=O)c3nc4ccccc4s3)c2C(N)=O)C1 | 0.746 µg/mL (≈ 1.73 µM) | 4.18 µg/mL (≈ 9.71 µM) | 4.18 µg/mL (≈ 9.71 µM) | 1.75 µg/mL (≈ 4.06 µM) | – | – | 6.7 µM | 4.58 µg/mL (≈ 10.6 µM) | 1.52 µg/mL (≈ 3.54 µM) | 100% | 100% | – | –
10 | COc1ccc(C(=O)C[n+]2cc(-c3ccc(OC)cc3)n3c2CCCCC3)cc1 | 0.505 µg/mL | 3.73 µg/mL | 4.58 µg/mL | – | – | 2.99 µM | – | 0.572 µg/mL | < 0.141 µg/mL | 50% | 0% | 50% | 99%
11 | O=C(CSc1nncc(=O)[nH]1)Nc1ccc(Br)cc1 | 0.966 µg/mL (≈ 2.83 µM) | 3.24 µg/mL (≈ 9.49 µM) | > 10.2 µg/mL | – | – | – | 5.2 µM | 1.76 µg/mL (≈ 5.15 µM) | 2.82 µg/mL (≈ 8.26 µM) | 100% | 0% | – | –
12 | O=C(Nc1cc2ccccc2cc1NC(=O)c1ccc2c(c1)OCCO2)c1ccc2c(c1)OCCO2 | > 14.5 µg/mL | > 14.5 µg/mL | > 14.5 µg/mL | – | – | – | 8.8 µM | > 14.5 µg/mL | > 14.5 µg/mL | 100% | 13.3% | – | –
13 | COc1cc(OC)cc(C(=O)N(CCCN(C)C)c2nc3c(C)c(C)ccc3s2)c1 | 1.13 µg/mL (≈ 2.64 µM) | 0.456 µg/mL (≈ 1.07 µM) | 4.51 µg/mL (≈ 10.5 µM) | – | – | – | 5.7 µM | 2.84 µg/mL (≈ 6.64 µM) | 4.66 µg/mL (≈ 10.9 µM) | 100% | 0% | – | –
